Data published in PMC10392308 (Journal of Enzyme Inhibition and Medicinal Chemistry, 2023).
pIC50: −log10 of the molar value. Converted amounts (≈) assume the structure as drawn. Blank lines part the entries; values can stand above or below the compound they belong to.

What was measured:
HCT116 cancer cells = assay: In vivo anticancer effect in nude mice inoculated with HCT116 cells; parameters: species or system Balb/c nude mice; conditions: for Tumour growth inhibition rate: by tumour weight; for Tumour weight / Tumour volume at the end of the administration: compound 2 2.5 and 1 mg/kg, 5-FU 10 mg/kg; for Tumour weight: p < 0.001 vs control; for Tumour volume at the end of the administration: p < 0.01 vs control
Procedure, shortened: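 Female Balb/c nude mice, 8 weeks old, received 0.1 ml of 1 × 10^8/mL HCT116 cells in the right armpit, six mice per group. At about 100 mm3 tumour, dosing began: i.p., 5 ml/kg, once every two days, vehicle 5% DMSO in soybean oil, with a vehicle group and a 5-FU group. Body weight and tumour diameters were taken every 3 d, with volume = A×B²/2. Inhibition = (1 − mean treated/control tumour weight) × 100%.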

TNF-α = assay: ELISA detection of TNF-α in tumour mice; format: in vivo, nude mice; conditions: serum, compound 2 1 and 2.5 mg/kg, 5-FU 10 mg/kg, vs control
Procedure, shortened: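 HCT116 xenografts (1×10^8 cells/mL, 0.1 ml, right armpit) in 8-week-old female Balb/c nude mice, six per group. Test compound given i.p. in 5% DMSO/soybean oil (5 ml/kg) from ~100 mm3 tumours for 20 days. At sacrifice, serum held 2 h, spun 1000 × g for 20 min, stored −80 °C. TNF-α measured by mouse ELISA kit, six sera per group, triplicate wells.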

tumour tissue = assay: Haematoxylin-eosin staining; format: in vivo, nude mice; conditions: compound 2 1 and 2.5 mg/kg, 5-FU 10 mg/kg; vs control group
Procedure, shortened: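 Female Balb/c nude mice (8 weeks) bore HCT116 xenografts from 1×10^8 cells/mL, 0.1 ml in the right armpit, six per group. Dosing was i.p. in 5% DMSO/soybean oil at 5 ml/kg, starting at ~100 mm3, for 20 days, with vehicle controls. Tumours collected after sacrifice and stained with haematoxylin-eosin; nuclei blue, cytoplasm red.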

VEGF [1] = assay: Immunohistochemical detection of VEGF expression in tumour tissue; format: in vivo, nude mice; conditions: compound 2 1 and 2.5 mg/kg, 5-FU 10 mg/kg; p < 0.0001 vs control
[2] = Water solubility determination using HPLC; format: physicochemical; conditions: 37 °C, thermodynamic from solid
Procedure, shortened: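 […] were sonicated 10 min at 37 °C. After standing 1 h, the clear upper liquid was membrane-filtered and injected on HPLC. Water solubility was calculated from peak area using the regression equation.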

AGS = assay: MTT antiproliferative assay, AGS; format: cell-based; conditions: Homo sapiens, 48 h, read-out: IC50 values, AGS, MTT, 48 h
HCT-116 = assay: MTT antiproliferative assay, HCT-116; format: cell-based; conditions: Homo sapiens, HCT-116, 48 h, read-out: IC50 values, HCT-116, MTT, 48 h
MGC-803 cells [3] = assay: Cell cycle analysis with flow cytometry; format: cell-based, human; conditions: for Cells in G1 phase: DMSO 64.36%; for Phase in which the cell cycle is blocked: MGC-803, 18 h; for Cells in S phase: DMSO 20.59%
MGC-803 cells [4] = assay: Apoptosis assay with flow cytometry; format: cell-based, human; conditions: MGC-803, 18 h, highest value reached; blank control 8.2
VEGF [5] = assay: ELISA for the expression of VEGF in MGC-803 cells; format: cell-based, human; conditions: for Effect on the expression of VEGF: MGC-803, 0.1, 0.5, 1 µM, hypoxia or not
Procedure, shortened: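 The hypoxia arm used 100 µM CoCl2·6H2O (1% O2) and was run beside 21% O2 cultures. MGC-803 cells were exposed 24 h to test compound at 0.1, 0.5 or 1 µM, with a 0.1% DMSO blank and a positive control. Supernatants were spun at 1000 × g for 20 min at 4 °C, and VEGF was quantified by human VEGF ELISA kit.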

MMP-9 = assay: ELISA for the expression of MMP-9 in MGC-803 cells; format: cell-based, human; conditions: for MMP-9 expression: control 18.6 ng/ml; for Effect on the expression of MMP-9: MGC-803, 0.1, 0.5, 1 µM
zebrafish embryos = assay: Zebrafish embryonic acute toxicity test; format: in vivo
Procedure, shortened: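 Normally developed embryos at 6 hpf were placed in 24-well plates, six per well, and exposed for three days to test compound at 0.1, 0.15, 0.2, 0.3 and 0.5 μM, with a 0.5% DMSO blank. Hatching (shell without membrane) and death (cardiac arrest) were scored every 24 h. Incubation rate = hatched/total embryos × 100%, and mortality = dead/total × 100%.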

zebrafish larvae = assay: Zebrafish adult fish; format: in vivo; conditions: for Concentrations causing acute toxicity in zebrafish larvae: in vivo
Procedure, shortened: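 Normally developed larvae at 3 dpf were placed in 24-well plates, six per well, and exposed to test compound at 0.1, 0.2, 0.3, 0.4 and 0.5 μM. Mortality was recorded at 24 h and 72 h.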

Structure (SMILES): O=c1[nH]cc(F)c(=O)[nH]1 [5-FU, 5-fluorouracil, reference compound]
- Tumour growth inhibition rate (HCT116 cancer cells; 10 mg/kg intraperitoneally): 37.02%
- Tumour weight (HCT116 cancer cells): significantly lower than that in the control group
- Tumour volume at the end of the administration (HCT116 cancer cells): significantly smaller than that of the control
- TNF-α content of tumour mice (TNF-α): increased the TNF-α content significantly
- Morphological changes in tumour tissue (HE) (tumour tissue): tumour tissue structure was seriously damaged and the cell necrosis was obvious
- VEGF expression in tumour tissue (immunohistochemistry) (VEGF [1]): downregulated the VEGF expression significantly

Structure (SMILES): CC1=C(O)C(=O)C=C2C1=CC=C1[C@@]2(C)CC[C@@]2(C)[C@@H]3C[C@](C)(C(=O)OCCCO)CC[C@]3(C)CC[C@]12C [Compound 2, 3-Hydroxypropyl (2 R,4aS,6aS,12bR,14aS,14bR)-10-hydroxy-2,4a,6a,9,12b,14a-hexamethyl-11-oxo-1,2,3,4,4a,5,6,6a,11,12b,13,14,14a,14b-tetradecahydropicene-2-carboxylate]
- solubility at 1 h [2]: 11.8 µg/mL (≈ 23.2 µM)
- pIC50 (AGS): 6.48
- pIC50 (HCT-116): 6.41 to 6.49
- Cells in G2 phase (MGC-803 cells [3]; 1 µM, 18 h, MGC-803, DMSO 15.05%): 37.01%
- Cells in G1 phase (MGC-803 cells [3]; 1 µM, 18 h, MGC-803): 44.77%
- Phase in which the cell cycle is blocked (MGC-803 cells [3]): G2 phase
- Overall apoptosis rate (early apoptosis + late apoptosis) (MGC-803 cells [4]): 13%
- VEGF expression (VEGF [5]; CoCl2-induced hypoxia, 0.1 µM, control 568.1 pg/ml): 430.8 pg/mL
- VEGF expression (VEGF [5]; CoCl2-induced hypoxia, 0.5 µM, control 568.1 pg/ml): 397.5 pg/mL
- VEGF expression (VEGF [5]; CoCl2-induced hypoxia, 1 µM, control 568.1 pg/ml): 328.8 pg/mL
- Effect on the expression of VEGF (VEGF [5]): inhibited the expression of VEGF in a concentration-dependent manner
- VEGF expression (VEGF [5]; normal oxygen conditions, 0.1 µM, control 531.5 pg/ml): 514.1 pg/mL
- VEGF expression (VEGF [5]; normal oxygen conditions, 0.5 µM, control 531.5 pg/ml): 398.1 pg/mL
- VEGF expression (VEGF [5]; normal oxygen conditions, 1 µM, control 531.5 pg/ml): 352.1 pg/mL
- MMP-9 expression (MMP-9; MGC-803, 0.5 µM): 10.04 ng/mL
- MMP-9 expression (MMP-9; MGC-803, 1 µM): 9.64 ng/mL
- Effect on the expression of MMP-9 (MMP-9): inhibited the expression of MMP-9 in MGC-803 cells in a concentration-dependent manner
- Body weight during the treatment period (HCT116 cancer cells; 1 mg/kg): no significant changes of body weight
- Body weight during the treatment period (HCT116 cancer cells; 2.5 mg/kg): downward trend
- Mental state of the mice (HCT116 cancer cells; 2.5 mg/kg): depressed
- Tumour weight (HCT116 cancer cells): significantly lower than that in the control group
- Tumour volume at the end of the administration (HCT116 cancer cells): significantly smaller than that of the control
- Tumour growth inhibition rate (HCT116 cancer cells; high-dose 2.5 mg/kg intraperitoneally): 55.82%
- Tumour growth inhibition rate (HCT116 cancer cells; low-dose 1 mg/kg intraperitoneally): 50.83%
- TNF-α content of tumour mice (TNF-α): decreased the TNF-α content significantly in a dose-dependent manner
- Morphological changes in tumour tissue (HE) (tumour tissue): tumour tissue structure was seriously damaged and the cell necrosis was obvious
- VEGF expression in tumour tissue (immunohistochemistry) (VEGF [1]): downregulated the VEGF expression significantly
- Acute toxicity for zebrafish embryos (zebrafish embryos; 0.1 μM): no acute toxicity
- Incubation (hatching) rate of zebrafish embryos (zebrafish embryos; 0.15 μM): 25%
- Hatching of zebrafish eggs (zebrafish embryos; 0.2 μM): no eggs hatched
- Death rate of zebrafish embryos (zebrafish embryos; 0.5 μM, on the first day): 100%
- Mortality of zebrafish embryos (zebrafish embryos; 0.5 μM, on the fourth day): 100%
- 100% mortality concentration (zebrafish larvae; zebrafish larvae, exposed for 72 h): 0.1 µM
- Concentrations causing acute toxicity in zebrafish larvae (zebrafish larvae): higher than 0.1 μM

- pIC50 (HCT-116): 6.41 to 6.49
Structure (SMILES): CC1=C(O)C(=O)C=C2C1=CC=C1[C@@]2(C)CC[C@@]2(C)[C@@H]3C[C@](C)(C(=O)OCCCCO)CC[C@]3(C)CC[C@]12C [Compound 3, 4-Hydroxybutyl (2 R,4aS,6aS,12bR,14aS,14bR)-10-hydroxy-2,4a,6a,9,12b,14a-hexamethyl-11-oxo-1,2,3,4,4a,5,6,6a,11,12b,13,14,14a,14b-tetradecahydropicene-2-carboxylate]

Structure (SMILES): CC1=C(O)C(=O)C=C2C1=CC=C1[C@@]2(C)CC[C@@]2(C)[C@@H]3C[C@](C)(C(=O)O)CC[C@]3(C)CC[C@]12C [celastrol, Celastrol, reference compound]
- solubility at 1 h [2]: 6.2 µg/mL (≈ 13.8 µM)
- Cells in S phase (MGC-803 cells [3]; 0.1 µM, 18 h, MGC-803): 19.18%
- Cells in S phase (MGC-803 cells [3]; 1 µM, 18 h, MGC-803): 29.41%
- Cells in G1 phase (MGC-803 cells [3]; 1 µM, 18 h, MGC-803): 52.96%
- Phase in which the cell cycle is blocked (MGC-803 cells [3]): S phase
- Overall apoptosis rate (early apoptosis + late apoptosis) (MGC-803 cells [4]): 9.8%
- Effect on the expression of VEGF (VEGF [5]): inhibited the expression of VEGF in a concentration-dependent manner
- Effect on the expression of MMP-9 (MMP-9): inhibited the expression of MMP-9 in MGC-803 cells in a concentration-dependent manner
- Death rate of zebrafish embryos (zebrafish embryos; 0.2 μM): 50%
- Incubation (hatching) rate of zebrafish embryos (zebrafish embryos; 0.3 or 0.5 μM): zero
- Incubation (hatching) rate of zebrafish embryos (zebrafish embryos; exposure concentrations of 0.1, 0.15, and 0.2 μM): more than 75%
- Concentrations causing acute toxicity in zebrafish larvae (zebrafish larvae): higher than 0.1 μM
